Experimental data from ChEMBL document CHEMBL2176968, “Identification of less lipophilic riminophenazine derivatives for the treatment of drug-resistant tuberculosis” (J Med Chem, 2012).

Tests used:
Mus musculus = test: Toxicity in BALB/c mouse infected with multi-drug resistant Mycobacterium tuberculosis isolate 040 assessed as skin discoloration at 20 mg/kg, po qd administered 5 days per week during acute phase of infection measured after 20 days; format: organism-based; design: dose 20 mg/kg, route oral; details: in vivo, 480 h
Summary of the method: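 Mice were infected by aerosol and then dosed by gavage at 20 mg/kg in 0.5% CMC, 5 days per week, from day 10 to day 30. During treatment, discoloration of ears, internal organs and fat tissue was scored visually and ranked by color intensity.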

[1] = test system: Mycobacterium tuberculosis; test: Antitubercular activity against multi-drug resistant Mycobacterium tuberculosis isolate 040 infected in BALB/c mouse assessed as reduction in lung bacterial load at 20 mg/kg, po qd administered 5 days per week during acute phase of infection measured after 20 days relative to untreated control; format: functional
Summary of the method: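 Infection was by aerosol, depositing 50-100 bacilli per lung. Dosing began on day 10 and ran to day 30, 5 days per week, with compound in 0.5% CMC by gavage. Groups had 5-6 treated mice and 7-10 CMC-treated controls. The day after the last dose, lung homogenates were plated on supplemented 7H11 agar in duplicate for 2-3 weeks at 37°C. Results are log10 CFU per lung; means were compared by Student's t test.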

Row | Structure (SMILES) | Activity (Mus musculus) | log10cfu [1]
1 | COC1CCC(/N=c2\cc3n(-c4ccc(Cl)cc4)c4ccccc4nc-3cc2Nc2ccc(C)nc2)CC1 (centres undefined) | Non-toxic | 3.25
2 | COc1ncccc1Nc1cc2nc3ccccc3n(-c3ccc(F)cc3)c-2c/c1=N\C1CCC(OC)CC1 (centres undefined) | Toxic | 4.35
3 | CC(C)/N=c1\cc2n(-c3ccc(Cl)cc3)c3ccccc3nc-2cc1Nc1ccc(Cl)cc1 [CLOFAZIMINE] | Toxic | 3.54
4 | COc1ncccc1Nc1cc2nc3ccccc3n(-c3ccc(OC(F)(F)F)cc3)c-2c/c1=N\C1CCC(OC)CC1 (centres undefined) | Non-toxic | 4.67
5 | COc1ncccc1Nc1cc2nc3ccccc3n(-c3ccc(Cl)cc3)c-2c/c1=N\C1CCOCC1 | Non-toxic | 4.81
6 | COc1ncccc1Nc1cc2nc3ccccc3n(-c3ccc(F)cc3)c-2c/c1=N\C(C)C | Toxic | 3.91
7 | COc1ncccc1Nc1cc2nc3ccccc3n(-c3ccc(Cl)cc3)c-2c/c1=N\C1CCC(OC)CC1 (centres undefined) | Non-toxic | 4.04
